Tests used:
MT4 [1] = test: Ratio of CC50 to that of EC50 determined in MT-4 cells; type: functional
Method in brief: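 Selectivity index, calculated as CC50/EC50. CC50 came from MTT viability of mock-infected MT-4 cells and EC50 from MTT-read protection of HIV-1-infected MT-4 cells from cytopathogenicity, with both run in parallel. Values are means of three experiments.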

MT4 [2] = test: Effective concentration require to protect MT-4 cells from human immunodeficiency virus type 1 induced cytopathogenicity was determined by MTT method; type: functional, cell-based
Method in brief: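 MT-4 cells infected with HIV-1, with test compounds added. Protection from virus-induced cytopathogenicity was read by MTT. EC50 is the concentration giving 50% protection. Values are means of three separate experiments, with variation among triplicates under 10%. Trovirdine served as the reference.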

MT4 [3] = test: Cytotoxic concentration required to reduce the viability of mock infected MT-4 cells determined by MTT method; type: functional; conditions: Homo sapiens
Method in brief: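 Viability of mock-infected MT-4 cells, assayed in parallel with the antiviral test, read by MTT. CC50 is the concentration that lowers viability by 50%. Values are means of three separate experiments, with variation among triplicates under 10%. The highest concentration tested was 100 µM.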

Row | Structure (SMILES) | SI (MT4 [1]) | EC50 (MT4 [2]) | CC50 (MT4 [3])
1 | O=C1c2ccccc2C(=O)N1CCOC(=S)Nc1ccccc1Cl | >5.9 | 17 µM | > 100 µM
2 | Cc1cccc2c1C(=O)N(CCO/C(S)=N/c1ccc(Cl)cc1)C2=O | >2000 | 0.05 µM | > 100 µM
3 | COc1ccc(NC(=S)OCCN2C(=O)c3ccccc3C2=O)cc1 | >3333 | 0.03 µM | > 100 µM
4 | CC(=O)c1ccc(NC(=S)OCCN2C(=O)c3ccccc3C2=O)cc1 | >714 | 0.14 µM | > 100 µM
5 | N#Cc1ccc(/N=C(/S)OCCNC(=O)c2ccccc2C(=O)O)cc1 | >1000 | 0.1 µM | > 100 µM
6 | CSc1cccc(NC(=S)OCCNC(=O)c2ccccc2C(=O)O)c1 | >9.1 | 11 µM | > 100 µM
7 | O=C(O)c1ccccc1C(=O)NCCO/C(S)=N\c1ccc(OCc2ccccc2)cc1 | >200 | 0.5 µM | > 100 µM
8 | Cc1ccc2c(c1)C(=O)N(CCO/C(S)=N/c1ccc([N+](=O)[O-])cc1)C2=O | >8000 | 0.01 µM | 80 µM
9 | CC(CN1C(=O)c2ccccc2C1=O)O/C(S)=N/c1ccc(C#N)cc1 (stereo not drawn) | >2.7 | 36 µM | > 100 µM
10 | CSc1cccc(NC(=S)OCCN2C(=O)c3ccccc3C2=O)c1 | >14.3 | 7 µM | > 100 µM
11 | COc1cccc(NC(=S)OCCN2C(=O)c3ccccc3C2=O)c1 | >25 | 4 µM | > 100 µM
12 | CCOc1ccc(NC(=S)OCCNC(=O)c2ccccc2C(=O)O)cc1 | 50 | 2 µM | > 100 µM
13 | O=C1c2ccccc2C(=O)N1CCCOC(=S)Nc1ccccc1 |  | > 100 µM | > 100 µM
14 | COC(=O)c1cccc(NC(=S)OCCN2C(=O)c3ccccc3C2=O)c1 | >4.8 | 21 µM | > 100 µM
15 | O=C1c2ccccc2C(=O)N1CCOC(=S)Nc1cccc2ccccc12 | >15.4 | 6.5 µM | > 100 µM
16 | Cc1ccc(NC(=S)OCCNC(=O)c2ccccc2C(=O)O)cc1 | >250 | 0.4 µM | > 100 µM
17 | CCN(CC)c1ccc(NC(=S)OCCN2C(=O)c3ccccc3C2=O)cc1 | >71 | 1.4 µM | > 100 µM

Row | Structure (SMILES) | SI (MT4 [1]) | EC50 (MT4 [2]) | CC50 (MT4 [3])
18 | O=C(O)c1ccccc1C(=O)NCCO/C(S)=N\c1cccc(Cl)c1 | >33.3 | 3 µM | > 100 µM
19 | CCc1ccc(NC(=S)OCCNC(=O)c2ccccc2C(=O)O)cc1 | >333 | 0.3 µM | > 100 µM
20 | O=C1CCC(=O)N1CCOC(=S)Nc1ccc(Cl)cc1 | >42 | 2.4 µM | > 100 µM
21 | O=C1c2ccccc2C(=O)N1CCOC(=S)Nc1cccc(C(F)(F)F)c1 | >7.7 | 13 µM | > 100 µM
22 | CN(C)c1ccc(NC(=S)OCCN2C(=O)c3ccccc3C2=O)cc1 | >167 | 0.6 µM | > 100 µM
23 | O=C(O)c1ccccc1C(=O)NCCO/C(S)=N\c1ccc(Cl)cc1 | >1000 | 0.1 µM | > 100 µM
24 | Cc1ccccc1/N=C(/S)OCCNC(=O)c1ccccc1C(=O)O | >3.7 | 27 µM | > 100 µM
25 | CC(C)c1ccc(NC(=S)OCCNC(=O)c2ccccc2C(=O)O)cc1 | >27 | 3.7 µM | > 100 µM
26 | Cc1cccc(NC(=S)OCCN2C(=O)c3ccccc3C2=O)c1 | >66.7 | 1.5 µM | > 100 µM
27 | CC(CN1C(=O)c2ccccc2C1=O)O/C(S)=N/c1ccc(Cl)cc1 (stereo not drawn) | >58.8 | 1.7 µM | > 100 µM
28 | O=C1c2ccccc2C(=O)N1COC(=S)Nc1ccc([N+](=O)[O-])cc1 |  | > 23 µM | 23 µM
29 | O=C(O)c1ccccc1C(=O)NCCO/C(S)=N\c1ccccc1 | >33.3 | 3 µM | > 100 µM
30 | O=C(O)c1ccccc1C(=O)NCCO/C(S)=N\c1ccc(Br)cc1 | >1000 | 0.1 µM | > 100 µM
31 | Cc1ccc(/N=C(\S)OC(C)CN2C(=O)c3ccccc3C2=O)cc1 (stereo not drawn) | >2.1 | 48 µM | > 100 µM
32 | O=C(O)c1ccccc1C(=O)NCCO/C(S)=N\c1ccc(F)cc1 | >400 | 0.25 µM | > 100 µM
33 | O=C1C2C3C=CC(C3)C2C(=O)N1CCOC(=S)Nc1ccc([N+](=O)[O-])cc1 (stereo not drawn) |  | > 100 µM | > 100 µM
34 | COC(=O)c1ccccc1/N=C(/S)OCCN1C(=O)c2ccccc2C1=O |  | > 45 µM | 45 µM
